From ChEMBL document CHEMBL4811275, “Iodinated 1,2-diacylhydrazines, benzohydrazide-hydrazones and their analogues as dual antimicrobial and cytotoxic agents” (Bioorg Med Chem, 2021)
Converted amounts (≈) assume the structure as drawn.

What was measured:
[1] = Therapeutic index, ratio of IC50 for cytotoxicity against human HepG2 cells to MIC for antifungal activity against Candida albicans ATCC 24443
Lichtheimia corymbifera [2] = test: Antifungal activity against Lichtheimia corymbifera CCM 8077 assessed as reduction in fungal growth incubated for 48 hrs by broth microdilution method; type: functional
In short: (§1)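 Broth microdilution per EUCAST (yeasts and moulds), modified: twofold dilutions from DMSO (final ≤1% v/v) in RPMI-1640 with L-glutamine, 2% glucose, MOPS-buffered pH 7.0; scale from 0.49 µM. Static, dark, humidified, 35 ± 2 °C for 24 and 48 h (Trichophyton interdigitale 72 and 120 h). MIC = complete visible inhibition by eye; duplicates within one dilution step.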

Candida parapsilosis [3] = test: Antifungal activity against Candida parapsilosis ATCC 22019 assessed as reduction in fungal growth incubated for 48 hrs by broth microdilution method; type: functional; settings: Lodderomyces parapsilosis
In short: as §1

Candida parapsilosis [4] = test: Antifungal activity against Candida parapsilosis ATCC 22019 assessed as reduction in fungal growth incubated for 24 hrs by broth microdilution method; type: functional; settings: Lodderomyces parapsilosis
In short: as §1

Escherichia coli [5] = test: Antibacterial activity against Escherichia coli ATCC 25922 assessed as reduction in bacterial growth incubated for 24 hrs by broth microdilution method; type: functional
In short: (§2)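 Cation-adjusted Mueller-Hinton broth microdilution per EUCAST, modified; compounds from DMSO stocks, final DMSO ≤1% v/v; scale starting from 0.49 µM. Static incubation at 35 ± 2 °C, dark, humidified, read at 24 and 48 h. MIC = lowest concentration with no visible growth by eye; duplicates, parallel readings within one dilution step; growth and medium/DMSO controls included.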

[6] = system: Trichophyton interdigitale; test: Antifungal activity against Trichophyton interdigitale ATCC 9533 assessed as reduction in fungal growth incubated for 72 hrs by broth microdilution method; type: functional
In short: as §1

Staphylococcus aureus [7] = test: Antibacterial activity against methicillin-resistant Staphylococcus aureus ATCC 43300 assessed as reduction in bacterial growth incubated for 24 hrs by broth microdilution method; type: functional
In short: (§3)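 EUCAST-based broth microdilution in cation-adjusted Mueller-Hinton broth. DMSO stocks, final DMSO ≤1% v/v, concentration scale starting from 0.49 µM. Static incubation at 35 ± 2 °C, dark and humidified. Run in duplicate, accepted only if parallel MICs differ by at most one dilution step. MIC is the lowest concentration with no visible growth by naked eye.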

Lichtheimia corymbifera [8] = test: Antifungal activity against Lichtheimia corymbifera CCM 8077 assessed as reduction in fungal growth incubated for 24 hrs by broth microdilution method; type: functional
In short: as §1

Staphylococcus aureus [9] = test: Antibacterial activity against Staphylococcus aureus ATCC 29213 assessed as reduction in bacterial growth incubated for 48 hrs by broth microdilution method; type: functional
In short: as §2

Pichia kudriavzevii [10] = test: Antifungal activity against Candida krusei ATCC 6258 assessed as reduction in fungal growth incubated for 24 hrs by broth microdilution method; type: functional
In short: as §1

[11] = system: Staphylococcus epidermidis; test: Antibacterial activity against Staphylococcus epidermidis ATCC 12228 assessed as reduction in bacterial growth incubated for 48 hrs by broth microdilution method; type: functional
In short: as §2

Enterococcus faecalis [12] = test: Antibacterial activity against Enterococcus faecalis ATCC 29212 assessed as reduction in bacterial growth incubated for 48 hrs by broth microdilution method; type: functional
In short: as §2

Pichia kudriavzevii [13] = test: Antifungal activity against Candida krusei ATCC 6258 assessed as reduction in fungal growth incubated for 48 hrs by broth microdilution method; type: functional
In short: as §1

HK-2 = test: Cytotoxicity against human HK-2 cells assessed as reduction in cell viability incubated for 24 hrs by cell-titer 96 aqueous one solution cell proliferation assay; type: cell-based; settings: HK-2, 24 h
Candida albicans [14] = test: Antifungal activity against Candida albicans ATCC 24443 assessed as reduction in fungal growth incubated for 24 hrs by broth microdilution method; type: functional
In short: as §1

HepG2 = test: Cytotoxicity against human HepG2 cells assessed as reduction in cell viability incubated for 24 hrs by cell-titer 96 aqueous one solution cell proliferation assay; type: functional, cell-based; settings: HepG2, 24 h
[15] = system: Trichophyton interdigitale; test: Antifungal activity against Trichophyton interdigitale ATCC 9533 assessed as reduction in fungal growth incubated for 120 hrs by broth microdilution method; type: functional
In short: as §1

[16] = system: Staphylococcus epidermidis; test: Antibacterial activity against Staphylococcus epidermidis ATCC 12228 assessed as reduction in bacterial growth incubated for 24 hrs by broth microdilution method; type: functional
In short: as §2

Staphylococcus aureus [17] = test: Antibacterial activity against Staphylococcus aureus ATCC 29213 assessed as reduction in bacterial growth incubated for 24 hrs by broth microdilution method; type: functional
In short: as §2

Escherichia coli [18] = test: Antibacterial activity against Escherichia coli ATCC 25922 assessed as reduction in bacterial growth incubated for 48 hrs by broth microdilution method; type: functional
In short: as §2

Candida albicans [19] = test: Antifungal activity against Candida albicans ATCC 24443 assessed as reduction in fungal growth incubated for 48 hrs by broth microdilution method; type: functional
In short: as §1

Staphylococcus aureus [20] = test: Antibacterial activity against methicillin-resistant Staphylococcus aureus ATCC 43300 assessed as reduction in bacterial growth incubated for 48 hrs by broth microdilution method; type: functional
In short: as §3

Enterococcus faecalis [21] = test: Antibacterial activity against Enterococcus faecalis ATCC 29212 assessed as reduction in bacterial growth incubated for 24 hrs by broth microdilution method; type: functional
In short: as §2

Row | Compound | MIC (Lichtheimia corymbifera [2]) [µM] | MIC (Candida parapsilosis [3]) [µM] | MIC (Candida parapsilosis [4]) [µM] | MIC (Escherichia coli [5]) [µM] | MIC [6] [µM] | MIC (Staphylococcus aureus [7]) [µM] | MIC (Lichtheimia corymbifera [8]) [µM] | MIC (Staphylococcus aureus [9]) [µM] | MIC (Pichia kudriavzevii [10]) [µM] | MIC [11] [µM] | MIC (Enterococcus faecalis [12]) [µM] | MIC (Pichia kudriavzevii [13]) [µM] | MIC (Candida albicans [14]) [µM] | IC50 (HepG2) [µM] | MIC [15] [µM] | MIC [16] [µM] | MIC (Staphylococcus aureus [17]) [µM] | MIC (Escherichia coli [18]) [µM] | MIC (Staphylococcus aureus [20]) [µM] | MIC (Enterococcus faecalis [21]) [µM] | also measured
1 | O=C(N/N=C/c1cc(I)cc(I)c1O)c1ccc([N+](=O)[O-])cc1 | 62.5 (≈ 33.6 µg/mL) | > 125 | > 125 | > 125 | 3.9 (≈ 2.09 µg/mL) | 31.2 (≈ 16.8 µg/mL) | 31.2 (≈ 16.8 µg/mL) | 62.5 (≈ 33.6 µg/mL) | 62.5 (≈ 33.6 µg/mL) | 62.5 (≈ 33.6 µg/mL) | 125 (≈ 67.1 µg/mL) | > 125 | 1.95 (≈ 1.05 µg/mL) | 24.7 | 15.6 (≈ 8.39 µg/mL) | 31.2 (≈ 16.8 µg/mL) | 31.2 (≈ 16.8 µg/mL) | > 125 | 62.5 (≈ 33.6 µg/mL) | 62.5 (≈ 33.6 µg/mL) | Ratio [1]: 13.1; IC50 (HK-2): 26.8 µM; MIC (Candida albicans [19]): 7.81 µM (≈ 4.19 µg/mL)
2 | Oc1c(I)cc(I)cc1CNNC(O)c1ccc(F)cc1 (configuration not stated) | > 500 | > 500 | > 500 | > 500 | 62.5 (≈ 32.1 µg/mL) | 31.2 (≈ 16.1 µg/mL) | > 500 | 15.6 (≈ 8.03 µg/mL) | > 500 | 7.81 (≈ 4.01 µg/mL) | 15.6 (≈ 8.03 µg/mL) | > 500 | > 500 | 41.9 | 62.5 (≈ 32.1 µg/mL) | 7.81 (≈ 4.01 µg/mL) | 15.6 (≈ 8.03 µg/mL) | > 500 | 62.5 (≈ 32.1 µg/mL) | 15.6 (≈ 8.03 µg/mL) | MIC (Candida albicans [19]): > 500 µM
3 | O=C(NNCc1cc(I)cc(I)c1O)c1ccc(F)cc1 | 31.2 (≈ 16 µg/mL) | > 125 | > 125 | > 500 | 15.6 (≈ 8 µg/mL) | 62.5 (≈ 32 µg/mL) | 15.6 (≈ 8 µg/mL) | 125 (≈ 64 µg/mL) | > 125 | 62.5 (≈ 32 µg/mL) | 62.5 (≈ 32 µg/mL) | > 125 | 125 (≈ 64 µg/mL) | 52.2 | 31.2 (≈ 16 µg/mL) | 62.5 (≈ 32 µg/mL) | 62.5 (≈ 32 µg/mL) | > 500 | 125 (≈ 64 µg/mL) | 31.2 (≈ 16 µg/mL) | MIC (Candida albicans [19]): > 125 µM
4 | O=C(NNC(=O)c1cc(I)cc(I)c1O)c1ccc(I)cc1 |  |  |  | > 250 |  | 125 (≈ 79.2 µg/mL) |  | 250 (≈ 158 µg/mL) |  | 125 (≈ 79.2 µg/mL) | 250 (≈ 158 µg/mL) |  |  | 25.1 |  | 62.5 (≈ 39.6 µg/mL) | 250 (≈ 158 µg/mL) | > 250 | 250 (≈ 158 µg/mL) | 125 (≈ 79.2 µg/mL) | IC50 (HK-2): > 100 µM
